Assay results from different studies.
Compare with care: the assays were run in different laboratories.
Target: Maternal embryonic leucine zipper kinase (MELK, Homo sapiens, UniProt Q14680)

| Compound | assay | conditions | measurement | result |
| --- | --- | --- | --- | --- |
| Cc1nn(C)cc1-c1nc2c(N3CCN(Cc4ccc(Cl)cc4)CC3)c(Cl)cnc2[nH]1 | binding, competition with immobilised ligand | 1 µM | remaining binding | 100% |
| Cn1cncc1[C@@](O)(COc1ccc(C#N)cc1-c1ccc(OC(F)(F)F)cc1)c1ccc(C#N)cc1 | cell-free assay, competition with immobilised ligand | 1 µM | remaining binding | 79% |
| O=c1[nH]c2ccccc2n1C1CCN(Cc2ccc(-c3[nH]c4cc5ncnc5cc4nc3-c3ccccc3)cc2)CC1 | cell-free assay | 0.5 µM | remaining signal | 110% |
| Cn1cc(-c2cccc(N3CCc4c(sc5c4CC(C)(C)C5)C3=O)c2CO)cc(Nc2ccncn2)c1=O | enzyme activity, inhibitor | 1 µM | inhibition | 5% |
| COc1cc(Nc2ncc(F)c(Nc3ccc4c(n3)NC(=O)C(C)(C)O4)n2)cc(OC)c1OC | binding, competition with immobilised ligand | 10 µM | inhibition | 71% |
| Cn1cc(-c2cc(F)cc(N3CCn4c(cc5c4CCCC5)C3=O)c2CO)cc(Nc2ccc(N3CCN(C4COC4)CC3)cn2)c1=O | enzyme activity, inhibitor | 0.1 µM | inhibition | 16% |
| COc1ncccc1-c1cnn2ccc(N3CCN(C(=O)OC(C)C)CC3)nc12 | binding, competition with immobilised ligand | 1 µM | remaining binding | 97% |
| N#CC1(c2ccccn2)CCN(Cc2cc(C(=O)O)c(=O)n3ccccc23)CC1 | cell-free assay, competition with immobilised ligand | 1 µM | remaining binding | 55% |
| CC(C)(C)c1cc(C=C(C#N)C#N)cc(Br)c1O | enzyme activity, inhibitor | 0.5 µM | remaining activity | 91.6% |
